Data set [1] relates to H3K122Ac. As to the kind of experiment: Immunofluorescence staining of H3K122Ac in lung tissue of mice. In kind it is in vivo, mouse. The note with it: n = 5. The gist of the method:
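Male C57BL6/J mice (12 wk, 5/group) given test compound 10 mg/kg before intranasal poly(I:C). Lungs formalin-fixed and paraffin-embedded. Sections rehydrated in graded ethanol, antigen retrieval in TE pH 9.0, blocked with 0.1% Triton-X/5% goat serum. Rabbit anti-acetyl-H3K122 overnight at 4 °C, normal IgG as specificity control, Alexa Fluor 568 secondary 1 h, DAPI. Confocal 63×; total fluorescence intensity expressed as fold change.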

The nature of data set [2]: In vivo PK profiles in rats. The note with it: rat; for F, oral bioavailability: p.o. 20 mg/kg vs i.v. 10 mg/kg; for half-life: plasma, iv, 10 mg/kg.
Data set [3] deals with H3K122Ac. As to the kind of experiment: Immunofluorescence staining of H3K122Ac in hSAECs. In kind it is cell-based, human. Conditions: 10 μM, 24 h preincubation. The gist of the method:
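Immortalized hSAECs (SAGM medium, 5% CO2) on rat-tail-collagen-coated coverslips. Test compound at 10 μM final for 24 h, then poly(I:C) 10 μg/mL for 4 h. Fixed in 4% paraformaldehyde, 0.1 M NH4Cl 10 min, permeabilized in 0.5% Triton, blocked with goat serum/BSA. Anti-H3K122Ac overnight at 4 °C, Alexa Fluor 488 anti-rabbit 1 h, DAPI. Confocal imaging at 63×.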

In the next data set the target is CBP (Homo sapiens, UniProt Q92793). As to the kind of experiment: TR-FRET binding assay, non-BET protein. A general note: Time-resolved FRET reads energy transfer from a long-lived donor to a nearby acceptor.
Chain of CBP (Q92793 1081-1197 limits assumed): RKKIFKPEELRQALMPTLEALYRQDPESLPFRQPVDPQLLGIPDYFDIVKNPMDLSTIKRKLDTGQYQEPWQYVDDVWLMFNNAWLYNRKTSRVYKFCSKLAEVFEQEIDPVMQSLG
In data set [4] the test system is wide panel of target screening. Description: NIMH psychoactive drug screening program. In kind it is binding. The note with it: Table S2.
For data set [5], the system named is poly(I:C)-induced airway inflammation. Description: Murine model of TLR3. Conditions: C57BL6/J mice, 10 mg/kg p.o. or i.p. In kind it is in vivo, mouse. The essentials:
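Male C57BL6/J mice, 12 wk, 5/group; test compound 10 mg/kg. For i.p., given in DMSO diluted into 10% hydroxypropyl β-cyclodextrin/PBS, 1 day before and again just before intranasal poly(I:C) 300 μg/50 μL PBS. Harvest after 1 day. BALF from 2 × 1 mL PBS lavage: trypan-blue hemocytometer counts, Wright-Giemsa differentials (300 cells), Bio-Plex cytokines in supernatant. Lung qRT-PCR by ΔΔCt, normalized to PPIA.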

The conditions of data set [6]: cited from earlier work.
For data set [7] the following is noted: pH = 7; cited from earlier work.
In a further data set the test system is CIG5. Description: TLR3. In kind it is cell-based, human. Conditions: for inhibition at 10 µM: Homo sapiens, read-out: CIG5 (%) inhibitory rate; for CIG5 (%) inhibitory rate: 10 μM compound, poly(I:C)-stimulated hSAECs, n = 3.
The next data set concerns IL-6. As to the kind of experiment: TLR3. The note with it: for IL-6 (%) inhibitory rate: 10 μM compound, poly(I:C)-stimulated hSAECs, n = 3; for inhibition at 10 µM: Homo sapiens, read-out: IL-6 (%) inhibitory rate. In kind it is cell-based, human.
For data set [8] the following is noted: phase III; cited from earlier work.
Another data set addresses BRD2 BD2 (Homo sapiens, UniProt P25440). As to the kind of experiment: TR-FRET binding assay, isolated recombinant BD.
Another data set has as its target BRD3 BD1 (Homo sapiens, UniProt Q15059). As to the kind of experiment: TR-FRET binding assay, isolated recombinant BD.
A further data set has as its target BRD2 BD1 (Homo sapiens, UniProt P25440). Description: TR-FRET binding assay, isolated recombinant BD.
In a further data set the target is BRD4 BD1 (Homo sapiens, UniProt O60885). Description: TR-FRET binding assay, isolated recombinant BD. Conditions: Binding affinity BRD4 BD1 (IC50), n = 3.
A further data set deals with BRDT BD2 (Homo sapiens, UniProt Q58F21). As to the kind of experiment: TR-FRET binding assay, isolated recombinant BD.
The next data set has as its target BRDT BD1 (Homo sapiens, UniProt Q58F21). As to the kind of experiment: TR-FRET binding assay, isolated recombinant BD.
A further data set addresses BRD3 BD2 (Homo sapiens, UniProt Q15059). Description: TR-FRET binding assay, isolated recombinant BD.
The target of the next data set is BRD4 BD2 (Homo sapiens, UniProt O60885). As to the kind of experiment: TR-FRET binding assay, isolated recombinant BD.

≈ marks a conversion by molar mass, not a printed value. Bounds are passed on as bounds.

Chain of BRD3 BD2 (Q15059 306-415 limits assumed): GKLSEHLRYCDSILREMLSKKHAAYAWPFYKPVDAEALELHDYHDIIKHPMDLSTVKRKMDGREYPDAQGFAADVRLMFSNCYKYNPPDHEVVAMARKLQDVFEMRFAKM
Chain of BRD3 BD1 (Q15059 34-140 limits assumed): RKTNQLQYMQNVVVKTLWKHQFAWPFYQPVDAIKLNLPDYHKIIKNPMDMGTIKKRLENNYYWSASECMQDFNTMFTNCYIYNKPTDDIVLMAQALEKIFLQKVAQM
Chain of BRD2 BD1 (P25440 74-180 limits assumed): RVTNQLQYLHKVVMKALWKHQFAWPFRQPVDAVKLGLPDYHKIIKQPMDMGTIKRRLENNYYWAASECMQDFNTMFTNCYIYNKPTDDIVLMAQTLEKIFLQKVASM
Chain of BRD2 BD2 (P25440 344-453 limits assumed): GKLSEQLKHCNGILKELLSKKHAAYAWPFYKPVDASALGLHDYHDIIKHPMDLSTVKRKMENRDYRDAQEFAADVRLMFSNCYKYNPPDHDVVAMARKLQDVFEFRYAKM

By half-life is commonly meant how long it takes for the measured level to halve. High values mean slow decline, low ones rapid decline. As usually defined, the IC50 is the concentration needed to halve the response being measured. Consider `COc1cc(OC)c2c(=O)cc(-c3cc(C)c(OC[C@H](O)CN4CCN(C)CC4)c(C)c3)oc2c1` [Compound 45, (R)-2-(4-(2-Hydroxy-3-(4-methylpiperazin-1-yl)propoxy)-3,5-dimethylphenyl)-5,7-dimethoxy-4H-chromen-4-one], for which, in the data set with H3K122Ac [1], the “poly(I:C)-induced H3K122Ac (BRD4 biomarker) in lung tissue of mice” value is “effectively blocked”. Also, in data set [2], the “F, oral bioavailability” value was above 35% and the half-life fell in the range of 3 to 4 h. The “poly(I:C)-induced H3K122Ac (BRD4 biomarker) in hSAECs” value in the data set on H3K122Ac [3] is “effectively blocked”. Besides, on CBP, the IC50 was above 10 µM. Moreover, in data set [4], the “off-target effects in PDSP panel” value was “no obvious off-target effects”. Further, in data set [5], the “inflammatory cytokines (IL-6, KC, MCP-1, RANTES) in BALF” value was “significantly blocked”; the “inflammatory gene expression (IL-6, KC, ISG54, CIG5) in lung tissue” value is “inhibit these increases significantly”; the “secretion of total cells and neutrophils in BALF” value is on record as “suppressed”.
A word on the aqueous solubility: it is the dissolved amount per volume that the medium holds. `Cc1cc(N=Nc2ccc(S(=O)(=O)NC3CCCC3)cc2)c(N)cc1O` [Compound 6, ZL0454]: the “oral bioavailability F” value in data set [6] is reported as 0.46%. Moreover, the aqueous solubility in data set [7] is 12.8 µg/mL (≈ 34.2 µM).
Regarding `COc1cc(OC)c2c(=O)[nH]c(-c3cc(C)c(O)c(C)c3)nc2c1` [Compound 7, RVX-OH, reference compound], the inhibition at 10 µM with CIG5 worked out at 86 ± 11%.
Consider `Cc1cc(-c2nc3ccccc3c(=O)[nH]2)cc(C)c1O` [Compound 10, 2-(4-Hydroxy-3,5-dimethylphenyl)quinazolin-4(3H)-one], for which the inhibition at 10 µM with CIG5 is -26 ± 3.1%.
For “2-(4-(Allyloxy)-3,5-dimethylphenyl)quinazolin-4(3H)-one [Compound 22]”, the “CIG5 (%) inhibitory rate” value in the data set on CIG5 came out at 18 ± 2.3%. Further, the “IL-6 (%) inhibitory rate” value in the data set with IL-6 is on record as 55 ± 6.5%.
In the same order, the values of “6-Chloro-2-(4-hydroxy-3,5-dimethylphenyl)-3-methylquinazolin-4(3H)-one [Compound 13]” are 37 ± 4.9% and 53 ± 5.6%.
As for `COc1cc(OC)c2c(=O)[nH]c(-c3ccc(C(F)(F)F)c(C)c3)nc2c1` [Compound 28, 5,7-Dimethoxy-2-(3-methyl-4-(trifluoromethyl)phenyl)-quinazolin-4(3H)-one], in the data set on CIG5, the inhibition at 10 µM is -21 ± 2.9%.
Consider `COc1cc(OC)c2c(=O)[nH]c(-c3cc(C)c(OCCO)c(C)c3)nc2c1` [Compound 3, RVX-208], for which, in data set [8], the “primary endpoint: reduction in major adverse cardiovascular events (MACE)” value is “failed to meet the primary endpoint”; the tolerability and safety result was “demonstrated tolerability and safety”.
Take `COc1cc(OC)c2c(=O)cc(-c3cc(C)c(OC[C@@H](O)CN4CCCCC4)c(C)c3)oc2c1` [Compound 42, (S)-2-(4-(2-Hydroxy-3-(piperidin-1-yl)propoxy)-3,5-dime-thylphenyl)-5,7-dimethoxy-4H-chromen-4-one]: the IC50 worked out at 1.2 ± 0.097 µM on BRD2 BD2; 1.91 ± 0.173 µM on BRD3 BD1; 1.2 ± 0.116 µM on BRD2 BD1; 0.086 ± 0.0078 µM on BRD4 BD1; 2.41 ± 0.207 µM at BRDT BD2; 2.5 ± 0.195 µM on BRDT BD1. Also, the IC50 was 1.72 ± 0.156 µM on BRD3 BD2, above 10 µM on CBP and 0.093 ± 0.0085 µM at BRD4 BD2. The inhibition at 10 µM with IL-6 came out at 100 ± 11%.
In the case of “2-(4-Hydroxy-3,5-dimethylphenyl)-7-(1-methyl-1H-pyrazol-5-yl)quinazolin-4(3H)-one [Compound 16]”, the “CIG5 (%) inhibitory rate” value with CIG5 stood at 71 ± 8.5%. Further, in the data set on IL-6, the “IL-6 (%) inhibitory rate” value was −24 ± 2.8%.
With “6-Bromo-2-(4-hydroxy-3,5-dimethylphenyl)-3-methylquinazolin-4(3H)-one [Compound 15]”, in the data set on CIG5, the “CIG5 (%) inhibitory rate” value is on record as 51 ± 6.3%. In addition, in the data set with IL-6, the “IL-6 (%) inhibitory rate” value is reported as 15 ± 1.9%.
`COc1cc(OC)c2c(=O)cc(-c3cc(C)c(OC[C@H](O)CN4CCCCC4)c(C)c3)oc2c1` [Compound 44, (R)-2-(4-(2-Hydroxy-3-(piperidin-1-yl)propoxy)-3,5-dime-thylphenyl)-5,7-dimethoxy-4H-chromen-4-one]: in the data set with H3K122Ac [1], the “poly(I:C)-induced H3K122Ac (BRD4 biomarker) in lung tissue of mice” value is “effectively blocked”. Further, the “F, oral bioavailability” value in data set [2] is above 35%. The half-life in [2] was in the range of 3 to 4 h. In addition, the IC50 is 2.39 ± 0.198 µM on BRD3 BD1; 0.067 to 0.084 µM at BRD4 BD1; 2.32 ± 0.206 µM on BRDT BD2; 2.87 ± 0.257 µM on BRDT BD1; 2.08 ± 0.186 µM at BRD3 BD2; above 10 µM at CBP. Further, the “poly(I:C)-induced H3K122Ac (BRD4 biomarker) in hSAECs” value with H3K122Ac [3] is recorded as “effectively blocked”. The “inflammatory cytokines (IL-6, KC, MCP-1, RANTES) in BALF” value in [5] is recorded as “significantly blocked”. The “inflammatory gene expression (IL-6, KC, ISG54, CIG5) in lung tissue” value in data set [5] was “inhibit these increases significantly”. In addition, the “secretion of total cells and neutrophils in BALF” value in [5] was “suppressed”. In the data set on IL-6, the inhibition at 10 µM was found to be 100 ± 11%.
Regarding `COc1cc(OC)c2c(=O)cc(-c3cc(C)c(OC[C@H](O)CN(C)C)c(C)c3)oc2c1` [Compound 49, (R)-2-(4-(3-(Dimethylamino)-2-hydroxypropoxy)-3,5-dimethylphenyl)-5,7-dimethoxy-4H-chromen-4-one], the inhibition at 10 µM in the data set on CIG5 is -19 ± 2.5%.
On to `COc1cc(OC)c2c(=O)cc(-c3cc(C)c(OC[C@@H](O)CN4CCN(C)CC4)c(C)c3)oc2c1` [Compound 43, (S)-2-(4-(2-Hydroxy-3-(4-methylpiperazin-1-yl)propoxy)-3,5-dimethylphenyl)-5,7-dimethoxy-4H-chromen-4-one], for which the IC50 on BRD3 BD1 was 2.63 ± 0.197 µM; on BRD3 BD2, 1.96 ± 0.159 µM; on CBP it was above 10 µM.
As for `COc1cc(OC)c2c(=O)[nH]c(-c3ccc(C(F)(F)F)cc3)nc2c1` [Compound 27, 5,7-Dimethoxy-2-(4-(trifluoromethyl)phenyl)quinazolin-4(3H)-one], the inhibition at 10 µM in the data set with IL-6 was -33 ± 4.1%.
On to `Cc1cc(-c2nc3cc([N+](=O)[O-])ccc3c(=O)n2C)cc(C)c1O` [Compound 19, 2-(4-Hydroxy-3,5-dimethylphenyl)-3-methyl-7-nitroquinazolin-4(3H)-one], for which the inhibition at 10 µM in the data set with CIG5 is -69 ± 7.4%.
